Compound activity: PubChem, several laboratories
Only some compounds are listed: those with a hit (about 1.3% of all), similar ones and a draw of the others.
PLC-gamma1 inh: PLC-gamma1 enzyme inhibitors, primary screen, biochemical, fluorescence, purified enzyme. hit rate 0.84% among 370,000. inhibition, % at 12.2 µM. 1-phosphatidylinositol 4,5-bisphosphate phosphodiesterase gamma-1 (Homo sapiens), P19174. fluorogenic substrate; in the data active = inhibition above about 9.5%
Arrestin-AP2 inh: inhibitors of beta-arrestin/AP2 binding, primary screen, biochemical, GPCR trafficking, flow cytometry | beta-arrestin 1 C-terminal peptide binding to AP2 beta2-adaptin appendage (human) | FITC-arrestin peptide / GST-AP2 beads; AP2 beta2 appendage carries R879A mutation | inhibition, % at 10 µM | hit rate 0.31% among 340,000 | AID 504490, 2011;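 active = inhibition above a set limit, near 3 SD of compounds lacking own fluorescence, cut at about 54% in these data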;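 also: plate controls were DMSO wells for no effect and 5 µM unlabelled arrestin peptide for full effect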
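system = GST-tagged AP2 beta2-adaptin appendage (R879A) on 4 µm glutathione beads | reagent = FITC-labelled arrestin peptide probe, 50 nM final | schedule = compound with beads 12 min RT, then probe 1 h RT | signal = HyperCyt-sampled flow cytometry, FL1 channel, ex 488/em 535 nm | read-out = percent response from loss of bead-bound FITC fluorescence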
PLC-beta3 inh: human PLC-beta3 inhibitors, primary screen, biochemical, fluorescence. inhibition, % at 12.2 µM. hit rate 0.18% among 370,000. 1-phosphatidylinositol 4,5-bisphosphate phosphodiesterase beta-3 (Homo sapiens), Q01970. Purified PLC-beta3, fluorogenic substrate; in the data active = inhibition above about 11%;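 also: 0% = median of compound wells on plate and 100% = full blocker control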
Target sequence (Q01970 whole entry, looked up): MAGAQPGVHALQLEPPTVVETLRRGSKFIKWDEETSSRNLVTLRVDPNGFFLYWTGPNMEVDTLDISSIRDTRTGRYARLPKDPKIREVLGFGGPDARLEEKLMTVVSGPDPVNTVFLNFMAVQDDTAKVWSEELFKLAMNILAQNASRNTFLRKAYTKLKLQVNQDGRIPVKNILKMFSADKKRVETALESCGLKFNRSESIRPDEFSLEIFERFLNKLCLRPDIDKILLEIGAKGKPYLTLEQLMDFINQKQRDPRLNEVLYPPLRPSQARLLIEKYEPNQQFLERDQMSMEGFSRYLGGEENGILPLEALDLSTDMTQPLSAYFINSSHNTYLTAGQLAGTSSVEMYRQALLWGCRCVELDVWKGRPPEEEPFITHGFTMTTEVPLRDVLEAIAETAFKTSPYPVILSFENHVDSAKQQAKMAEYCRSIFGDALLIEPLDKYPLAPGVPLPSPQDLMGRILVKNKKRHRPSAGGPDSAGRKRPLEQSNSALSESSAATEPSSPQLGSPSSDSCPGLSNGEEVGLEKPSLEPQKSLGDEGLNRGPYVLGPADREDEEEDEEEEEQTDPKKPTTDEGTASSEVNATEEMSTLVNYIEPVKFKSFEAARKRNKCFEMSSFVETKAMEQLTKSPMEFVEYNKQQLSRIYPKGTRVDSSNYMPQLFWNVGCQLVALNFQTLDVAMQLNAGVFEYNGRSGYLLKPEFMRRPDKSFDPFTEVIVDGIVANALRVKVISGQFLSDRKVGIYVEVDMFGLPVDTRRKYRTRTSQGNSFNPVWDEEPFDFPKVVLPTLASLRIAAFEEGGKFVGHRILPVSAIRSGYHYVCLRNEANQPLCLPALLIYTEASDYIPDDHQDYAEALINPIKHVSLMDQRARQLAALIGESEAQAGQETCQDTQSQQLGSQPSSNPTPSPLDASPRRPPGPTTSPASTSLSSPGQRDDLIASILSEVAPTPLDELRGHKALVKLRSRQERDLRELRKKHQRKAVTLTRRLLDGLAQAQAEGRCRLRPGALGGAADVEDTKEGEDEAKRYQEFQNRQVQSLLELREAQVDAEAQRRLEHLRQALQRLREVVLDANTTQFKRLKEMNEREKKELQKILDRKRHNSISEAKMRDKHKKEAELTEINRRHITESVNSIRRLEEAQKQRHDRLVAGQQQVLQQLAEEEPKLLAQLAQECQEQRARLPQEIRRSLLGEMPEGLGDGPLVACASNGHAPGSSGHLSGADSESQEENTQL
NTR1 agonist: agonists of human NTR1, primary screen, imaging, U2OS cells, beta-arrestin-GFP, high content. NTR1-U2OS beta-arrestin-GFP spot imaging, agonist mode. activation, % at 20 µM. hit rate 0.17% among 330,000;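 active = activation at or above 40% of the spot to cytoplasm intensity ratio, with at least 20 cells analyzed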;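 also: 0% = DMSO without peptide and 100% = 100 nM NTR1 peptide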
* hit, by the source's call; . = no result shown.

SMILES	PLC-gamma1 inh	Arrestin-AP2 inh	PLC-beta3 inh	NTR1 agonist
c1ccc(Cn2ncc3c(N4CCN(C(c5ccccc5)c5ccccc5)CC4)ncnc32)cc1	-1	6	-5	3
CCCNC(=O)C(=O)Nc1ccc(N(C)C)cc1	11*	0	8	0
O=C1N(Cc2ccccc2)c2ccccc2C12CCCc1oc(CCc3ccccc3)nc12 (stereo not drawn)	1	.	0	.
O=C(CN1CCN(c2ccc(F)cc2)CC1)Nc1ccccc1Br	17*	-1	4	4
CC1=NN(c2cccc(C(=O)O)c2)C(=O)/C1=C\C=C\c1ccco1	23*	9	8	-1
COc1cc(CNC(=O)CCCC(=O)c2ccccc2)cc(OC)c1OC	9.9*	-4	-1	-1
CC[C@H]1C=C[C@@H](C(C(=O)OC)C(=O)OC)CN1C(C)=O	25*	-2	4	.
CN1CCN(c2ccc([N+](=O)[O-])cc2C(=O)c2ccc(Br)cc2)CC1	3	4	1	7
C=CCN1C(=O)[C@@H](CC(=O)N2CCN(C(=O)c3ccco3)CC2)[C@]2(C(=O)OCC)CCCCC/C=C/12	0	.	-2	.
COc1cccc(C(=O)Nc2ccc3nc(N4CCN(c5ncccn5)CC4)cc(C)c3c2)c1OC	.	.	.	47*
O=Cc1cnc2ccccc2c1-c1ccccc1	-1	-9	-11	9
Cc1ccc(Oc2nnc(-c3ccccc3)cc2C#N)cc1	3	20	2	5
CC(C)Oc1ccc(C(CCN)C2CCCCC2)cc1 (stereo not drawn)	12*	3	-4	38
CCCCCCCCCCCCCCCC[n+]1ccc(/C=N/O)cc1	17*	0	5	21
CCOC(=O)c1csc(N/N=C2\CCCc3ccccc32)n1	-1	-5	-9	42*
CCOc1ccccc1C(=O)N1CCC(Oc2cccnc2)CC1	3	.	1	.
C[C@@H]1CN([C@@H](C)CO)C(=O)CCCn2cc(nn2)CO[C@H]1CN(C)C(=O)c1ccncc1	2	.	-2	.
COc1ccc(C(CNC(=O)c2ccc(C)c(S(=O)(=O)N3CCCCC3)c2)N2CCCC2)cc1 (stereo not drawn)	-2	-5	-8	.
CNc1ccc(C(=O)OCC(=O)NC(=O)NC2CCCC2)cc1[N+](=O)[O-]	13*	-3	-5	2
CCC(=O)NC(c1ccc(C)cc1)c1cc([N+](=O)[O-])c2cccnc2c1O (stereo not drawn)	3	-5	2	.
Cc1oc2ccc(OC(C(=O)O)c3ccccc3)cc2c1C(=O)O (stereo not drawn)	9.9*	0	6	0
CCOC(=O)C1(Cc2ccccc2)CCN(Cc2cccc(C#N)c2)CC1	0	.	3	.
COc1cc(/C=C2/C(=O)N(c3ccc(C)c(C)c3)N=C2C)cc([N+](=O)[O-])c1O	0	5	-3	5
CC[C@H](C)Cc1cn([C@@H](CCCN=C(NC(=O)OC(C)(C)C)NC(=O)OC(C)(C)C)C(=O)NCCCCCCCCCCC(=O)N2CCN(C(=O)OC(C)(C)C)CC2)nn1	.	-2	.	45*
CCOc1cccc2sc(N(CCCN(C)C)C(=O)c3ccc(S(=O)(=O)N(CC)Cc4ccccc4)cc3)nc12	3	16	-4	52*
SMILES	PLC-gamma1 inh	Arrestin-AP2 inh	PLC-beta3 inh	NTR1 agonist
CCCCCCS(=O)[C@H]1CS(=O)(=O)C[C@@H]1S(=O)CCCCCC (stereo partly drawn)	3	40	11*	0
Cn1cc(CCOCc2ccc(Br)cc2)c2ccccc21	3	.	-2	.
CCCCn1c(NS(=O)(=O)c2ccccc2)c(S(=O)(=O)c2ccc(C)cc2)c2nc3ccccc3nc21	17*	-2	-20	.
COc1ccccc1NC(=O)Cn1nnc2sc3c(c2c1=O)CC(C)(C)OC3	2	10	-4	-1
CC1=NN(c2ccccc2)C(=O)/C1=C\c1ccc(Oc2ccc([N+](=O)[O-])cc2[N+](=O)[O-])cc1	20*	0	4	2
CCOc1cc(/C=N/NC(N)=S)cc(Br)c1OCc1ccccc1C	.	-7	.	42*
Nn1c(SCC(=O)Nc2ccc(Br)cn2)nnc1-c1n[nH]c2c1CCC2	2	.	2	.
Cc1ccc(-c2nn(-c3ccccc3)cc2C=C2C(=O)CC(C)(C)CC2=O)cc1	-3	2	-2	46*
CC1=CC(O)(c2ccccn2)P(=O)(c2ccccc2)C=C1C (stereo not drawn)	-9	.	-9	.
C=CC[C@H]1C=C[C@@H](C(C(=O)OC)C(=O)OC)CN1C(C)=O	20*	-2	-2	.
C=CCOC(=O)C(CO)NC(=O)CCCC(=O)O (stereo not drawn)	5	.	0	.
CC1(C)CC(Cc2ccc(C(=O)c3ccccc3)cc2)N(C(=O)OC(C)(C)C)N1 (stereo not drawn)	11*	.	9	.
CN(C)S(=O)(=O)c1cccc(-c2nnc(SCCNCCO)n2-c2ccc(F)cc2)c1	14*	-19	14*	2
CC(=O)OCCn1c(=O)c2cc3c(=O)n(CCOC(C)=O)c(=O)c3cc2c1=O	9.9*	-5	4	0
C[C@@H]1CCC(=O)N(C[C@@H](C)CSc2ccccc2)CC1	11*	-1	7	-5
C/C(=N\NC(=O)c1ccccc1)c1ccc(NC(=O)c2cccs2)cc1	-1	0	0	6
COc1ccc(CN=Cc2c(O)[nH]c3ccccc23)cc1	10.0*	-15	5	-1
S=C(Nc1ccc(Cl)cc1)c1nc2ccccc2[nH]1	6	11	8	1
C#CCNC(=O)C[C@H]1C[C@@]2(C(=O)OC)C(=C[C@H](COCc3ccccc3)O[C@@H]2C)N(CCc2ccc(OC)c(OC)c2)C1=O	-2	.	2	.
CCOC(=O)[C@@]12CCCC3=C1N(CCC3)C(=O)[C@H]2CC(=O)NCCCCc1ccccc1	3	.	2	.
CCCCCCCCN1C(=O)[C@@H](CC(=O)N2CCOCC2)C[C@@]2(C(=O)OC)C1=C[C@H](COCc1ccccc1)O[C@@H]2C	-3	.	-2	.
COc1ccc(C(CNC(=O)c2ccc(C)c(S(=O)(=O)N3CCOCC3)c2)N2CCCC2)cc1 (stereo not drawn)	10*	2	-15	.
COc1ccc(CN2C/C(=C/C3=CCCCC3)N(C(=O)OCc3ccccc3)C2=N)c(OC)c1	-4	.	-2	.
CS(=O)(=O)N(CCc1ccccc1)CC(=O)N1CCCC1	-1	1	-7	1
Cc1ccc(CNC[C@@]23CO[C@H](c4ccc(Cl)cc4)N2[C@@H](c2ccc(Cl)cc2)SC3)o1	-3	.	-3	.
O=C(N/C(=C\c1ccc(Cl)cc1)C(=O)N1CCOCC1)c1ccc([N+](=O)[O-])cc1	15*	0	-4	-1
COc1ccc(N(CC(=O)Nc2cccc(C(=O)O)c2)S(=O)(=O)c2c(C)noc2C)cc1	13*	7	8	-1
O=C(O)c1ccccc1C(=O)Nc1cc(C(F)(F)F)ccc1N1CCCC1	10*	24	3	0
